Assay [1] deals with IFNγ+ cells in mouse splenocytes. As to the kind of experiment: Induction of IFNγ+ cells in mouse splenocytes in vitro. The assay is classed as cell-based. As to conditions: optimal dose 20 µg/ml. In outline:
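Splenocytes came from female 129 mice, 3–5 weeks old. They were cultured 16 h in RPMI 1640/10% FCS with or without test agent in plates coated with anti-mouse IFNγ antibody. IFNγ+ cells were detected in situ by ELISPOT and counted with an automated reader. Values are mean ± SD of duplicates.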

For assay [2], the system named is IFNγ+ cells in human peripheral blood. As to the kind of experiment: Induction of IFNγ+ cells in human peripheral blood in vitro. The format is cell-based. As to conditions: 20 µg/ml. The method in brief:
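Whole heparinized blood (0.1 ml) from healthy volunteers was incubated with test agent at 37°C for 4 h. RBCs were lysed with hypotonic buffer (10 mM Tris pH 7.4, 10 mM NaCl), and the WBC pellet was washed and resuspended in RPMI 1640/10% FCS. IFNγ+ cells were quantified by human IFNγ ELISPOT (16 h culture). Values are mean ± SD of duplicates.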

The test system of the next assay is B16 melanoma tumors. As to the kind of experiment: B16 melanoma tumors in C57BL/6 mice. The format is in vivo, mouse. As to conditions: 12 mg, daily, 5 d/wk, s.c.
The test system of assay [3] is cellular phospho-tyrosine proteins in Jurkat cells. Put plainly: Profile of cellular phospho-tyrosine proteins in Jurkat cells. The format is cell-based, human. As to conditions: 10 min.

Regarding `O.O.O.O.O.O.O.O.O.O=C([O-])[C@@H]1[O][Sb](=[O])([O][Sb]2(=[O])[O][C@H]([C@H](O)CO)[C@H](O)[C@H](C(=O)[O-])[O]2)[O][C@H]([C@H](O)CO)[C@@H]1O.[Na+].[Na+].[Na+]` (stereo partly shown) [SSG, sodium stibogluconate], in assay [1], the “maximal increase of IFNγ+ cells” value is ~ 3 fold. The “induction of IFNγ+ cells” value in assay [2] is recorded as ~ 2 fold. Also, the “response of B16 tumors” value with B16 melanoma tumors is on record as “not responsive”.
Take pervanadate [pervanadate (PV)]: in assay [3], the “effect on profile of cellular phospho-tyrosine proteins” value is “marked increases of multiple phosphotyrosine proteins”.

For the origin of these results see paper PMC3049920 (Journal of immunology (Baltimore, Md. : 1950), 2010).
